Test [1] addresses T1, Nicotinamide phosphoribosyltransferase (Homo sapiens, UniProt P43490). As to the kind of experiment: Positive allosteric modulator activity at human C-terminal his 6 tagged NAMPT using NAM and PRPP as substrate by coupled enzymatic analysis.
Target sequence in this assay (P43490 whole entry): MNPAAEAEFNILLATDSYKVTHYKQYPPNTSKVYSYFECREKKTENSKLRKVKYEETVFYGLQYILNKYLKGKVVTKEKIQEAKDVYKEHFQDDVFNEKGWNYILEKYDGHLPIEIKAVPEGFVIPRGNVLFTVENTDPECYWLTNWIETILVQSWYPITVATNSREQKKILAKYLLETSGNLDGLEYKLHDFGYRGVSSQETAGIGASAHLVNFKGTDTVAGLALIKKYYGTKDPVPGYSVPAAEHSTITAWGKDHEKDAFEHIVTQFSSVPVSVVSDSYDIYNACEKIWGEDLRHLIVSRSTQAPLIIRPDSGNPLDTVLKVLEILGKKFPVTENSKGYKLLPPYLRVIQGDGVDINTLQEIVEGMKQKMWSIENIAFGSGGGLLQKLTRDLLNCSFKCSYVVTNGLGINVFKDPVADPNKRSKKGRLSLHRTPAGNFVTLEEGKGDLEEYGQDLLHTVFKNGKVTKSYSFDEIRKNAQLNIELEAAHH
Test [2] deals with HT-22. As to the kind of experiment: Inhibition of oxidative stress in HT-22 cells assessed as fold reduction in […] induced ROS level at 5.0 uM measured after 18 to 24 hrs by MitoSOX red dye based flow cytometry analysis. Format: functional, Mus musculus. The conditions noted are these: time 18-24 hrs. The essentials:
(§1)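 HT22 mouse hippocampal neuronal cells (passage 12-50) grown in DMEM with 10% FBS, seeded at 3,000-5,000 cells/well on poly D-lysine-coated wells and left overnight. Cells were pretreated with compound in matched DMSO/PBS vehicle for 18-24 h, then stressed with recombinant mouse TNFα for a further 18-24 h. Staining in PBS used 1 μM calcein-AM, 5 μM MitoSOX and 10 μg/mL Hoechst for 30-45 min. Mitochondrial ROS was read as MitoSOX mean intensity on a Celigo imaging cytometer and given as fold-change over vehicle. Each run had ≥3 intraplate replicates, and the assay was repeated in ≥3 separate experiments.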
(A flow cytometer gives signals particle by particle.)

In test [3] the test system is HT-22. The experiment in a line: Inhibition of oxidative stress in HT-22 cells assessed as fold reduction in […] induced ROS level at 0.3 uM measured after 18 to 24 hrs by MitoSOX red dye based flow cytometry analysis. Type of test: functional, Mus musculus. The conditions noted are these: time 18-24 hrs. The essentials:
as §1

The subject of test [4] is HT-22. As to the kind of experiment: Inhibition of oxidative stress in HT-22 cells assessed as fold reduction in […] induced ROS level at 2.5 uM measured after 18 to 24 hrs by MitoSOX red dye based flow cytometry analysis. Type of test: functional, Mus musculus. The conditions noted are these: time 18-24 hrs. The essentials: as §1
Test [5] addresses T1, Nicotinamide phosphoribosyltransferase. As to the kind of experiment: Positive allosteric modulator activity at C-terminal his 6 tagged NAMPT in human THP-1 cells assessed as increase in NAD+ level at 30 uM incubated for 24 hrs by NAD-glo assay relative to control. Format: cell-based. The essentials:
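THP-1 cells in RPMI 1640 with 10% heat-inactivated FBS, seeded at 37,500 cells/well (low passage). Held 1.5 h at 37 °C, 5% CO2, then treated with compound in DMSO (final ≤1%) for 24 h. NAD+ measured by NAD+/NADH-Glo luminescence. Three separate experiments per concentration.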
Target sequence in this assay (P43490 whole entry, looked up): as the sequence (P43490 whole entry) above

The subject of test [6] is HT-22. The experiment in a line: Inhibition of oxidative stress in HT-22 cells assessed as reduction in […] induced ROS level at 20 to 40 uM measured after 18 to 24 hrs by MitoSOX red dye based flow cytometry analysis. Type of test: functional, cell-based. To be noted: Mus musculus, dose 20-40 µM, time 18-24 hrs. The essentials: (§2)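 HT22 mouse hippocampal neuronal cells (passage 12-50) seeded at 3,000-5,000 cells/well on poly D-lysine-coated wells and incubated overnight. Cells pretreated with compound (DMSO stocks, matched vehicle) for 18-24 h, then exposed to glutamate or mouse TNFα for 18-24 h. Stained in PBS with 1 μM calcein-AM, 5 μM MitoSOX and 10 μg/mL Hoechst for 30-45 min. Imaging cytometry; MitoSOX mean intensity expressed as fold over vehicle. At least three experiments, each with at least triplicate wells.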

Test [7] deals with HT-22. The experiment in a line: Neuroprotective activity against glutamate induced excitotoxicity in HT-22 cells assessed as decrease in ROS activity at 20 to 40 uM measured after 18 to 24 hrs by MitoSOX red dye based flow cytometry analysis. To be noted: Mus musculus, dose 20-40 µM, time 18-24 hrs. Format: functional, cell-based. The essentials:
as §2

The test system of test [8] is HT-22. The experiment in a line: Neuroprotective activity against glutamate induced excitotoxicity in HT-22 cells assessed as decrease in ROS activity measured after 18 to 24 hrs MitoSOX red dye based flow cytometry analysis. Type of test: functional, cell-based. To be noted: Mus musculus, dose 1.25-40 µM, time 18-24 hrs. The essentials:
as §2

The test system of test [9] is HT-22. The experiment in a line: Inhibition of oxidative stress in HT-22 cells assessed as fold reduction in […] induced ROS level at 40 uM measured after 18 to 24 hrs by MitoSOX red dye based flow cytometry analysis. Format: functional, Mus musculus. The conditions noted are these: time 18-24 hrs. In a few lines: as §1

The values that follow come from ChEMBL document CHEMBL5357070, “Nicotinamide Phosphoribosyltransferase Positive Allosteric Modulators Attenuate Neuronal Oxidative Stress” (ACS Med Chem Lett, 2024).

The source made the active and inactive calls. The calls are words filed in the database; no cut-off is given here.

With `COc1ccc(CN(CCC2(C(C)C)CCOC(C)(C)C2)C(=O)c2ccc(Br)s2)cc1` (stereo not given), the concentration for a half-maximal effect (EC50) (commonly the midpoint of the concentration-response curve) in test [1] (read-out: EC50) is 12.8 µM.
For the compound `COc1ccc(CN(CCC2(C(C)C)CCOC(C)(C)C2)C(=O)c2ccco2)c(C(F)(F)F)c1` (stereo not given), in test [1], the EC50 result was “Not Active”.
On to `O=C(NCc1ccncc1)Nc1ccc(S(=O)(=O)N2CC3CCC(C2)O3)cc1`, for which the “fold change (FC)” value in test [2] worked out at 1.348; in test [3] it was 1.26.
`CC(C)C1(CCN(Cc2ccc(N(C)C)cc2)C(=O)c2ccco2)CCOC(C)(C)C1` (stereo not given): the figures for the “fold change (FC)” value in test [2] and in [4] were 1.287 and 1.247, respectively. The Activity is 88% in test [5] (filed as positive allosteric modulator) and “Dose-Dependent Effect” in [8]. For the same compound, in test [6], the inhibition entry is “Active”. Moreover, the EC50 in test [1] (read-out: EC50) was 3.29 µM. For the same compound, in test [7], the result was Active.
For the compound `COc1ccc(CN(CCC2(C(C)C)CCOC(C)(C)C2)C(=O)c2ccco2)cc1` (stereo not given), the “fold change (FC)” value was determined as 1.425 in test [4], 1.434 in test [3] and 1.133 in [9]. Besides, the Activity in [5] worked out at 18%.
Take `COc1ccc(CN(CCC2(C(C)C)CCOC(C)(C)C2)C(=O)c2cncnc2)cc1` (stereo not given): the EC50 entry in [1] is “Not Active”.
As for `CC(C)C1(CCN(Cc2ccc(OC(F)(F)F)cc2)C(=O)c2ccco2)CCOC(C)(C)C1` (stereo not given), the EC50 result in test [1] is given as “Not Active”.
For the compound `COc1ccc(CNCCC2CCOCC2)cc1`, the concentration giving a half-maximal response (EC50) result in test [1] is “Not Active”.
In the case of `COc1ccc(CNC(=O)c2ccco2)cc1`, in test [1], the concentration for a half-maximal effect (EC50) entry is listed as “Not Active”.
Take `COc1ccc(CN(CCC2(C(C)C)CCOC(C)(C)C2)C(=O)c2cnc[nH]2)cc1` (stereo not given): in [1], the half-maximal effective concentration (EC50) was greater than 8 µM.
